According to ChEMBL document CHEMBL1135731, “Synthesis and nicotinic binding studies on enantiopure diazine analogues of the novel (2-chloro-5-pyridyl)-9-azabicyclo[4.2.1]non-2-ene UB-165” (J Med Chem, 2002):

Tests used:
[1] = target: Neuronal acetylcholine receptor subunit alpha-7 (Rattus norvegicus, UniProt Q05941); experiment: Binding affinity to subtype Nicotinic acetylcholine receptor alpha7 using [3H]-MLA as radioligand in rat brain; assay type: tissue-based
Method in brief: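 Rat brain membrane fractions in HEPES-salt solution, competition against [3H]MLA at 22 °C. Nonspecific binding defined with 1 μM MLA. […] Mean ± SEM of 3-5 independent experiments.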

[2] = target: Neuronal acetylcholine receptor; alpha4/beta2 (Rattus norvegicus, UniProt P09483+P12390); experiment: Binding affinity to Nicotinic acetylcholine receptor alpha4-beta2 using +/-[3H]epibatidine as radioligand in rat brain; assay type: tissue-based
Sequence of Neuronal acetylcholine receptor; alpha4/beta2 (P09483 whole entry): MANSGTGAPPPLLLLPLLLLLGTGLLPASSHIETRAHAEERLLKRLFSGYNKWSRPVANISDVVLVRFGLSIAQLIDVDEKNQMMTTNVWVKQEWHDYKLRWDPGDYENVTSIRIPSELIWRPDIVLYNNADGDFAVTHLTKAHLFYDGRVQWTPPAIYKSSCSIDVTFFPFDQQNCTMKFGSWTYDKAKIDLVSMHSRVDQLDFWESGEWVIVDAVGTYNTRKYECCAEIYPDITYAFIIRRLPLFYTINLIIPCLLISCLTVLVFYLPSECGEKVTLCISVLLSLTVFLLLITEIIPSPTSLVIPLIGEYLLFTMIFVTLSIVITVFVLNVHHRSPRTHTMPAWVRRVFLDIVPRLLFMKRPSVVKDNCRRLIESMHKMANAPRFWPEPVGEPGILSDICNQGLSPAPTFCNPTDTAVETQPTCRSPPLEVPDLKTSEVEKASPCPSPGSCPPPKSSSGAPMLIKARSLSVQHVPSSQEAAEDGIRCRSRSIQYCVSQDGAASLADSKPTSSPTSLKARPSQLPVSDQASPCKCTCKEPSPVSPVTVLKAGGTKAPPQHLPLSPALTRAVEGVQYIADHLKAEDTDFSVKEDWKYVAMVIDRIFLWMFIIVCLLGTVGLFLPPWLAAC
Sequence of Neuronal acetylcholine receptor; alpha4/beta2 (P12390 whole entry): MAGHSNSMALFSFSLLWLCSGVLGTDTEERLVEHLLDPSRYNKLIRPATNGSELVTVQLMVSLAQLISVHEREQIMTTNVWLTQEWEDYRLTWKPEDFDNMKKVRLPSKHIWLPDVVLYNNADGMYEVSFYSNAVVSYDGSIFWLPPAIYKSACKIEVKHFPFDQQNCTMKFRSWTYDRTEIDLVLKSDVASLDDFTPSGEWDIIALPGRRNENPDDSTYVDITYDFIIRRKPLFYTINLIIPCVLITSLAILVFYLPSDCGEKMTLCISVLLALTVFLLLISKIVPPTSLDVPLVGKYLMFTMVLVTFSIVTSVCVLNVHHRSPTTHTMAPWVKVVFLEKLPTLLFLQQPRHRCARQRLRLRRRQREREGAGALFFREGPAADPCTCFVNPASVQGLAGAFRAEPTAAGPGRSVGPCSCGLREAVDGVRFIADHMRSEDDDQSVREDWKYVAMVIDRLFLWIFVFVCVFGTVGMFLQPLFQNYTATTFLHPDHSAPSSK
Method in brief: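 Crude synaptic P2 membranes from Sprague–Dawley rat forebrain (cerebellum and medulla excluded), washed in HEPES-salt buffer pH-unspecified (HEPES 15 mM, NaCl 120 mM, KCl 5.4 mM, MgCl2 0.8 mM, CaCl2 1.8 mM). Mean ± SEM, n = 3-5.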

Sequence of Neuronal acetylcholine receptor subunit alpha-7 (Q05941 whole entry): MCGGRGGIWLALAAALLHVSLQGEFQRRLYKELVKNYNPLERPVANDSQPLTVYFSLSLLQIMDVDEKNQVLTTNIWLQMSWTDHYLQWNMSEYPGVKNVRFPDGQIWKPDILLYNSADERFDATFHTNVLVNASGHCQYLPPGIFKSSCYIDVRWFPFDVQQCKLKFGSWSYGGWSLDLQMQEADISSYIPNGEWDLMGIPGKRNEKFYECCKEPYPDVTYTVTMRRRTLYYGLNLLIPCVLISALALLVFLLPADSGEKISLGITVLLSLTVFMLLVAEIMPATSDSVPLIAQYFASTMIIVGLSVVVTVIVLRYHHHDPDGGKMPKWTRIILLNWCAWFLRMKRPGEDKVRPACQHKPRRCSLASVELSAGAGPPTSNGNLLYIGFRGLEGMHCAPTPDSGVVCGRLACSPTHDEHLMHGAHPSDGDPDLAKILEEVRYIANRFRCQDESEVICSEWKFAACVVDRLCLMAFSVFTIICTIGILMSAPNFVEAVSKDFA

SMILES | Ki [1] [nM] | Ki [2] [nM]
C1=C(c2cncnc2)C2CC[C@H](CC1)N2 | 10.7 | 0.14
C1=C(c2cccnc2)C2CC[C@H](CC1)N2 | 0.95 | 0.051
Clc1ccc(C2=CCC[C@H]3CCC2N3)cn1 | 12 | –
C1=C(c2ccnnc2)C2CC[C@H](CC1)N2 | > 10 | 19
C1=C(c2cnccn2)C2CC[C@H](CC1)N2 | 250 | 12
